These results are taken from ChEMBL document CHEMBL1221207, “Expanding the promiscuity of a natural-product glycosyltransferase by directed evolution” (Nat Chem Biol, 2007).

In series [1] the target is T1, Oleandomycin glycosyltransferase (Streptomyces antibioticus) (UniProt Q53685).
T1 sequence (whole entry): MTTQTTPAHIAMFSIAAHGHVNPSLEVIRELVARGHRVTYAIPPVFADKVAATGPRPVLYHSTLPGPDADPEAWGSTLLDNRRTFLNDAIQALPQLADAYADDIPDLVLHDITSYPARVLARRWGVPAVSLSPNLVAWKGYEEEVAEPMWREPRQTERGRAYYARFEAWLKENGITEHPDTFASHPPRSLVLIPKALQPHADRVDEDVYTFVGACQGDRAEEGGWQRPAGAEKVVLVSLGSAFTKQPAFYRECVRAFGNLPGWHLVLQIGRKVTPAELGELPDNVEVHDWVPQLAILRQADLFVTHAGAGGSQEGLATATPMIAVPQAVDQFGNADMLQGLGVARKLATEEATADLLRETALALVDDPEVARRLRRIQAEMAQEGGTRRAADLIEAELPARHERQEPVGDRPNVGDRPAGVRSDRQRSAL
The series can be described thus: Activity at Streptomyces antibioticus wild-type OleD assessed as as rate of glucoside formation measured as nanomoles of product formed per minute per mg of enzyme.

For series [2], the system named is T2, Oleandomycin glycosyltransferase (Streptomyces antibioticus), Q53685 [P67T].
T2 sequence (whole entry): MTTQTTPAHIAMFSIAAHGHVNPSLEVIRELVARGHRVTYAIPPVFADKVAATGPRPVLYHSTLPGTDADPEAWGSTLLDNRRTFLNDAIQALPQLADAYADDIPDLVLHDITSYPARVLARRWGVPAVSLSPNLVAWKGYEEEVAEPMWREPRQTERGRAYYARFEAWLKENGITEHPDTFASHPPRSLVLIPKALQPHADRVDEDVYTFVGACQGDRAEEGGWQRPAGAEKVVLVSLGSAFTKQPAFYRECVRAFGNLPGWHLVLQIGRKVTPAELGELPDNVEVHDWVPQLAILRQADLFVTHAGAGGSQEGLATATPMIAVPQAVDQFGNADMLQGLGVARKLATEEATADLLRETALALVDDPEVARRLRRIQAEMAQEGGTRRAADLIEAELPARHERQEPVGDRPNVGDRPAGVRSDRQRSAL
Description: Activity of Streptomyces antibioticus OleD P67T mutant assessed as as rate of glucoside formation measured as nanomoles of product formed per minute per mg of enzyme.

The target in series [3] is T1, Oleandomycin glycosyltransferase (Streptomyces antibioticus). Description: Activity of Streptomyces antibioticus OleD […] mutant assessed as as rate of glucoside formation measured as nanomoles of product formed per minute per mg of enzyme.
Series [4] deals with T3, Oleandomycin glycosyltransferase (Streptomyces antibioticus), Q53685 [A242V].
T3 sequence (whole entry): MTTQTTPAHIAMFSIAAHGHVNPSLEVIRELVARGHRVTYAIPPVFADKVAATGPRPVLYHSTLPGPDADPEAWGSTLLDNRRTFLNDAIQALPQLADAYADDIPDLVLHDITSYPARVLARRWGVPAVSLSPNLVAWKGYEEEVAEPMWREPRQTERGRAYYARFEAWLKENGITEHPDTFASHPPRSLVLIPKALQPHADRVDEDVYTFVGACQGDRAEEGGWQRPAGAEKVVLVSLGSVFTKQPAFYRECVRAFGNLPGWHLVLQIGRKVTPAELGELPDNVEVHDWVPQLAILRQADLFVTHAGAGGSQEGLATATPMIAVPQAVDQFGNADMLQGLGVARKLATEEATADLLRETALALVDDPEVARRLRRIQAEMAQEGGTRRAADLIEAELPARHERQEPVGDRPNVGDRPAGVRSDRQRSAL
Description: Activity of Streptomyces antibioticus OleD A242V mutant assessed as as rate of glucoside formation measured as nanomoles of product formed per minute per mg of enzyme.

Series [5] concerns T4, Oleandomycin glycosyltransferase (Streptomyces antibioticus), Q53685 [P67T,S132F,A242V].
T4 sequence (whole entry): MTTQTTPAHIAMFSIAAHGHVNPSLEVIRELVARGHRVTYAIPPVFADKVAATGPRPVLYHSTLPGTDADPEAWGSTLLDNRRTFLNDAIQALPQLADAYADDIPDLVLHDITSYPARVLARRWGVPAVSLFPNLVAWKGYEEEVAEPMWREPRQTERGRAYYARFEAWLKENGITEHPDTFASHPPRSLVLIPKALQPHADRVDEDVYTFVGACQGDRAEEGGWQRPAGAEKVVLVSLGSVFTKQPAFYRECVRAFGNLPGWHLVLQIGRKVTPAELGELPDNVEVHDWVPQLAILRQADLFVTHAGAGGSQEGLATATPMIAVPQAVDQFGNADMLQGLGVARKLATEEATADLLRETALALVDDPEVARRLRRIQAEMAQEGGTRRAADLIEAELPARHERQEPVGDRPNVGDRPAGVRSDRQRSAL
Description: Activity of Streptomyces antibioticus OleD P67T/S132F/A242V mutant assessed as as rate of glucoside formation measured as nanomoles of product formed per minute per mg of enzyme.

Substrate in series [6]: Cc1cc(=O)oc2cc(O)ccc12
The series can be described thus: Ratio of Kcat to Km for Streptomyces antibioticus wild-type OleD assessed as as rate of glucoside formation using varying compound concentration by enzyme kinetics assay. The gist of the method:
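Wild-type OleD steady-state kinetics with 4-methylumbelliferone as the variable acceptor, up to 10 mM (its solubility limit in water/DMSO), and UDP-glucose as donor. Read-out was the rate of glucoside formation. kcat/Km was obtained by linear regression of rate against acceptor concentration.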

Substrate in series [7]: Cc1cc(=O)oc2cc(O)ccc12
Description: Activity of Streptomyces antibioticus wild-type OleD assessed as as rate of glucoside formation at 10 mM using varying NDP sugar UDP-glucose concentration by enzyme kinetics assay. The method in brief: (§1)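 Steady-state kinetics of wild-type OleD glucosylating the acceptor 4-methylumbelliferone to its 7-O-glucoside, with the acceptor fixed at 10 mM and donor UDP-glucose as the variable substrate. Apparent donor kinetic parameters were taken from the rate versus UDP-glucose concentration data.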

Substrate in series [8]: Cc1cc(=O)oc2cc(O)ccc12
Description: Ratio of Kcat to Km for Streptomyces antibioticus wild-type OleD assessed as as rate of glucoside formation at 10 mM using varying NDP sugar UDP-glucose concentration by enzyme kinetics assay. The gist of the method:
as §1

Substrate in series [9]: Cc1cc(=O)oc2cc(O)ccc12
The series can be described thus: Activity of Streptomyces antibioticus OleD P67T/S132F/A242V mutant assessed as as rate of glucoside formation using varying compound concentration by enzyme kinetics assay. The method in brief: (§2)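 Steady-state kinetics with the acceptor 4-methylumbelliferone as the variable substrate and UDP-Glc as donor. The acceptor limit was its solubility in water/DMSO, 10 mM. Apparent Km and kcat were derived from the saturation curve.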

Substrate in series [10]: Cc1cc(=O)oc2cc(O)ccc12
The series can be described thus: Ratio of Kcat to Km for Streptomyces antibioticus OleD P67T/S132F/A242V mutant assessed as as rate of glucoside formation using varying compound concentration by enzyme kinetics assay. The gist of the method:
as §2

Substrate in series [11]: Cc1cc(=O)oc2cc(O)ccc12
The series can be described thus: Activity of Streptomyces antibioticus OleD P67T/S132F/A242V mutant assessed as rate of glucoside formation at 10 mM using varying NDP sugar UDP-glucose concentration by enzyme kinetics assay. The method in brief: (§3)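 Steady-state kinetics with donor UDP-Glc varied at a fixed concentration of the acceptor 4-methylumbelliferone. The result was reported as an apparent donor Km, with kcat from the same analysis.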

Substrate in series [12]: Cc1cc(=O)oc2cc(O)ccc12
Description: Ratio of Kcat to Km for Streptomyces antibioticus OleD P67T/S132F/A242V mutant assessed as rate of glucoside formation at 10 mM using varying NDP sugar UDP-glucose concentration by enzyme kinetics assay. The gist of the method: as §3

Broadly, the kcat/Km is the second-order rate constant that governs catalysis at low substrate concentration. For orientation: kcat means the number of substrate molecules converted per active site and unit of time at saturation.

For `O=c1c(-c2ccc(O)cc2)coc2cc(O)cc(O)c12`, the Activity in [1] turned out to be 3.4 nmol/min; in series [2], 28.8 nmol/min; in [3] it was 8.8 nmol/min; in series [4], 14.1 nmol/min; in series [5] it was 26 nmol/min.

With `O=c1c(O)c(-c2ccc(O)cc2)oc2cc(O)cc(O)c12`, the Activity in series [1] stood at 13.2 nmol/min; in series [2], 99.9 nmol/min; in series [3], 23 nmol/min; in [4] it was 15.3 nmol/min; in series [5], 28 nmol/min.

As for `O=C(O)Cc1cc(=O)oc2cc(O)ccc12`, the Activity is 0.22 nmol/min in [2], 0.08 nmol/min in [3], 0.16 nmol/min in [4] and 3.6 nmol/min in [5].

With `CO[C@H]1C[C@H](O[C@H]2[C@H](C)[C@@H](O[C@@H]3O[C@H](C)C[C@H](N(C)C)[C@H]3O)[C@@H](C)C[C@@]3(CO3)C(=O)[C@H](C)[C@@H](O)[C@@H](C)[C@@H](C)OC(=O)[C@@H]2C)O[C@@H](C)[C@@H]1O`, the Activity in [1] was determined as 700 nmol/min; in series [2] it was 200 nmol/min; in series [3], 1490 nmol/min; in series [4] it was 70 nmol/min; in series [5] it was 13 nmol/min.

For `O=c1c(-c2ccc(O)cc2)coc2cc(O)ccc12`, the Activity in series [1] came out at 4.2 nmol/min; in series [2], 16 nmol/min; in series [3], 5.5 nmol/min; in series [4], 8.5 nmol/min; in [5], 24 nmol/min.

Take `O=C(O)c1cc2ccc(O)cc2oc1=O`: the Activity stood at 0.01 nmol/min in series [1]; 0.022 nmol/min in series [2]; 0.022 nmol/min in series [3]; 0.01 nmol/min in series [4]; 0.62 nmol/min in series [5].

On to `CC(C)=CCc1cc(C(=O)Nc2c(O)c3ccc(O)c(C)c3oc2=O)ccc1O`, for which the Activity in [1] came out at 0.24 nmol/min; in series [2], 0.65 nmol/min; in series [3], 0.49 nmol/min; in series [4] it was 0.33 nmol/min; in series [5], 1.14 nmol/min.

B1: Oleandomycin glycosyltransferase (Streptomyces antibioticus), Q53685 (protein)
chain: MTTQTTPAHIAMFSIAAHGHVNPSLEVIRELVARGHRVTYAIPPVFADKVAATGPRPVLYHSTLPGPDADPEAWGSTLLDNRRTFLNDAIQALPQLADAYADDIPDLVLHDITSYPARVLARRWGVPAVSLSPNLVAWKGYEEEVAEPMWREPRQTERGRAYYARFEAWLKENGITEHPDTFASHPPRSLVLIPKALQPHADRVDEDVYTFVGACQGDRAEEGGWQRPAGAEKVVLVSLGSAFTKQPAFYRECVRAFGNLPGWHLVLQIGRKVTPAELGELPDNVEVHDWVPQLAILRQADLFVTHAGAGGSQEGLATATPMIAVPQAVDQFGNADMLQGLGVARKLATEEATADLLRETALALVDDPEVARRLRRIQAEMAQEGGTRRAADLIEAELPARHERQEPVGDRPNVGDRPAGVRSDRQRSAL
For B1, in series [6], the kcat/Km worked out at 3 M⁻¹ s⁻¹. In series [7], the Km came out at 300 µM and the turnover number (kcat) is 0.00867 s⁻¹. Further, in series [8], the kcat/Km is 28.8 M⁻¹ s⁻¹.

B2: Oleandomycin glycosyltransferase (Streptomyces antibioticus), Q53685 P67T,S132F,A242V (protein)
chain: MTTQTTPAHIAMFSIAAHGHVNPSLEVIRELVARGHRVTYAIPPVFADKVAATGPRPVLYHSTLPGTDADPEAWGSTLLDNRRTFLNDAIQALPQLADAYADDIPDLVLHDITSYPARVLARRWGVPAVSLFPNLVAWKGYEEEVAEPMWREPRQTERGRAYYARFEAWLKENGITEHPDTFASHPPRSLVLIPKALQPHADRVDEDVYTFVGACQGDRAEEGGWQRPAGAEKVVLVSLGSVFTKQPAFYRECVRAFGNLPGWHLVLQIGRKVTPAELGELPDNVEVHDWVPQLAILRQADLFVTHAGAGGSQEGLATATPMIAVPQAVDQFGNADMLQGLGVARKLATEEATADLLRETALALVDDPEVARRLRRIQAEMAQEGGTRRAADLIEAELPARHERQEPVGDRPNVGDRPAGVRSDRQRSAL
As for B2, the Km in series [9] came to 140 µM; in series [11] it was 0.03 min⁻¹. Also, the figures for the catalytic constant (kcat) in series [9] and in [11] were 0.0247 s⁻¹ and 0.0215 s⁻¹, respectively. Further, the figures for the kcat/Km in [10] and in series [12] were 177 M⁻¹ s⁻¹ and 717 M⁻¹ s⁻¹, respectively.
